{"source": "ChEMBL document CHEMBL4376814", "about": "“Novel cyclin-dependent kinase 9 (CDK9) inhibitor with suppression of cancer stemness activity against non-small-cell lung cancer” (Eur J Med Chem, 2019)", "key": {"[1]": {"target": "Fibroblast growth factor receptor 4 (Homo sapiens) (UniProt P22455)", "sequence (P22455 22-802 limits assumed)": "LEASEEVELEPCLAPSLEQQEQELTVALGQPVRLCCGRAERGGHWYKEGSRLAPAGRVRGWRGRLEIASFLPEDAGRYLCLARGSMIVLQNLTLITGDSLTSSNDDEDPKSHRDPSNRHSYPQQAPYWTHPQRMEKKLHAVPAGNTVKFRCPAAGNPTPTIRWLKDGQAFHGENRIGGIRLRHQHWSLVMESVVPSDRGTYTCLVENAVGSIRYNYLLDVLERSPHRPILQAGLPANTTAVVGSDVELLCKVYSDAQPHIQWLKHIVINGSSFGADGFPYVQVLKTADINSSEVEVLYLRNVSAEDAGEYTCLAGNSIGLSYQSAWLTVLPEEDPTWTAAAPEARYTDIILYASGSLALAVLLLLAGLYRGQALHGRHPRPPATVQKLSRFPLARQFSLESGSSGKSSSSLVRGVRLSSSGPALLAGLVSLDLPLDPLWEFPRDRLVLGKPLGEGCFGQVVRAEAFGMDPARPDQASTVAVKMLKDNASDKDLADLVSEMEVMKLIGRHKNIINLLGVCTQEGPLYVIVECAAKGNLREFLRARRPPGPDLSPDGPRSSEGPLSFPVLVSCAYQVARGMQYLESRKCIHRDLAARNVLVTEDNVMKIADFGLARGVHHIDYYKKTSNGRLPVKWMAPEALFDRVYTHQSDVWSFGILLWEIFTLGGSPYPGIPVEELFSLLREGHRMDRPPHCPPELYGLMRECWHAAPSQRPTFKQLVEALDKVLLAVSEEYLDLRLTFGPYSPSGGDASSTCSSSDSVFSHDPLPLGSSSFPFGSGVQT", "experiment": "Inhibition of recombinant human FGFR4 (442 to 755 residues) at 1 uM using poly(Glu, Tyr) 4:1 as substrate measured after 40 mins in presence of [gamma33P]ATP by scintillation counting method relative to control"}, "[2]": {"tested_on": "Receptor-type tyrosine-protein kinase FLT3 (Homo sapiens), P36888 [D835Y]", "experiment": "Inhibition of recombinant human Flt3 (564 to end residues) D835Y mutant at 1 uM using EAIYAAPFAKKK as substrate measured after 40 mins in presence of [gamma33P]ATP by scintillation counting method relative to control"}, "[3]": {"target": "Ribosomal protein S6 kinase alpha-1 (Homo sapiens) (UniProt Q15418)", "experiment": "Inhibition of recombinant full-length human Rsk1 at 1 uM using KKKNRTLSVA as substrate measured after 40 mins in presence of [gamma33P]ATP by scintillation counting method relative to control"}, "[4]": {"experiment": "Half life in Beagle dog liver microsomes at 2 uM in presence of NADPH measured up to 1 hr by HPLC analysis", "assay_type": "ADME, Canis lupus familiaris, Microsome", "procedure,_shortened": "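Drug at 2 µM incubated at 37 °C with male liver microsomes at 1 mg/mL, in 0.1 M phosphate buffer pH 7.4 with MgCl2. After 5 min preincubation, reaction started with NADPH. Samples (n=3) taken at 0, 10, 20, 30, 45 and 60 min, quenched with ice-cold acetonitrile, spun, and analysed by HPLC. t1/2 derived from the fitted rate constant k.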"}, "NCI-H1299 [5]": {"tested_on": "NCI-H1299", "experiment": "Antitumour activity against human H1299 cells xenografted in Balb/c mouse assessed as reduction in Oct4 level at 20 to 80 mg/kg, po administered for 3 weeks by […] based light microscopic analysis", "assay_type": "functional, organism-based", "procedure,_shortened": "(§1)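 Tumours came from the H1299 oral-dosing xenograft run for 3 weeks. Formalin-fixed, paraffin-embedded 5-µm sections were deparaffinized and rehydrated. Primary antibodies (CDK9, cyclin T1, p-Rb Ser780, RNAPII CTD Ser5, Oct4) used at 1:100 overnight at 4 °C. Biotinylated secondary for 1 h at room temperature, then ABC-peroxidase/DAB, hematoxylin counterstain and light microscopy.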"}, "[6]": {"tested_on": "Serine/threonine-protein kinase Sgk1 (Homo sapiens), O00141 [S422D]", "sequence (O00141 whole entry S422D)": "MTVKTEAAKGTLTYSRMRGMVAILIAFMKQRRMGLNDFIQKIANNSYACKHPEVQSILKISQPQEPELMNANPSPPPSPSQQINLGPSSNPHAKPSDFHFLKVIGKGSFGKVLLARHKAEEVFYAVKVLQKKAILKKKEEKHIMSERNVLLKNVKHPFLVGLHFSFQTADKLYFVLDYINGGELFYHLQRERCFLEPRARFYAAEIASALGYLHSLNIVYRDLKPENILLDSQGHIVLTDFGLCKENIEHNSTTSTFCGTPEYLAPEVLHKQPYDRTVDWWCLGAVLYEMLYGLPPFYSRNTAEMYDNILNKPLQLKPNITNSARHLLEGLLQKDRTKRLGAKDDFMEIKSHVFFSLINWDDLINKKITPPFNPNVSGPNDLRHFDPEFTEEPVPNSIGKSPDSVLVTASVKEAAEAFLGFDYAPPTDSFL", "experiment": "Inhibition of recombinant human SGK S422D mutant (60 to end residues) at 1 uM using GRPRTSSFAEGKK as substrate measured after 40 mins in presence of [gamma33P]ATP by scintillation counting method relative to control"}, "NCI-H1299 [7]": {"tested_on": "NCI-H1299", "experiment": "Antitumour activity against human H1299 cells xenografted in Balb/c mouse assessed as effect on CDK9 level at 20 to 80 mg/kg, po administered for 3 weeks by […] based light microscopic analysis", "assay_type": "functional, organism-based", "procedure,_shortened": "as §1"}, "[8]": {"target": "Protein kinase C iota type (Homo sapiens) (UniProt P41743)", "sequence (P41743 whole entry)": "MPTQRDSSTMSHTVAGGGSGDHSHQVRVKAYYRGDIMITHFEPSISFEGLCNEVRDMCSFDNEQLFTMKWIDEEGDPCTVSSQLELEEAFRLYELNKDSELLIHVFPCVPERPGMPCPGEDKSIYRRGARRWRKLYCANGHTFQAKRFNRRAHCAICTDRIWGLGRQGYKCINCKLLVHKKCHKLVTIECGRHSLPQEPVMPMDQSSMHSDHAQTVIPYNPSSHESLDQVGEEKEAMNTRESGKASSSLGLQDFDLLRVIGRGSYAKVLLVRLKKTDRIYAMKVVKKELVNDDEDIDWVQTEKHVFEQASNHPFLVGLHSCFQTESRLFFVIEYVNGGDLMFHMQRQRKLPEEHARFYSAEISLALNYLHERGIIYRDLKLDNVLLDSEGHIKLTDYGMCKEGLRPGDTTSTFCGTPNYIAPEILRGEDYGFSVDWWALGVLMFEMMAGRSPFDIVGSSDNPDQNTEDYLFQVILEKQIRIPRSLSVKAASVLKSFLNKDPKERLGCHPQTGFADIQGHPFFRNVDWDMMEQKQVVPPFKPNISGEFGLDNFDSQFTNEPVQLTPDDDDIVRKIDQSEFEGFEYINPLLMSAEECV", "experiment": "Inhibition of recombinant full-length human PKCiota at 1 uM using ERMRPRKRQGSVRRRV as substrate measured after 40 mins in presence of [gamma33P]ATP by scintillation counting method relative to control"}, "NCI-H1299 [9]": {"tested_on": "NCI-H1299", "experiment": "Downregulation of cyclin T1 expression in human H1299 cells at 0.25 to 1 uM after 24 hrs by Western blot analysis", "assay_type": "functional, cell-based", "procedure,_shortened": "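A549 and H1299 cells treated for 24 h with serial dilutions alongside a DMSO control. Protein extracts resolved and immunoblotted.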"}, "[10]": {"target": "Serine/threonine-protein kinase Chk2 (Homo sapiens) (UniProt O96017)", "sequence (O96017 whole entry)": "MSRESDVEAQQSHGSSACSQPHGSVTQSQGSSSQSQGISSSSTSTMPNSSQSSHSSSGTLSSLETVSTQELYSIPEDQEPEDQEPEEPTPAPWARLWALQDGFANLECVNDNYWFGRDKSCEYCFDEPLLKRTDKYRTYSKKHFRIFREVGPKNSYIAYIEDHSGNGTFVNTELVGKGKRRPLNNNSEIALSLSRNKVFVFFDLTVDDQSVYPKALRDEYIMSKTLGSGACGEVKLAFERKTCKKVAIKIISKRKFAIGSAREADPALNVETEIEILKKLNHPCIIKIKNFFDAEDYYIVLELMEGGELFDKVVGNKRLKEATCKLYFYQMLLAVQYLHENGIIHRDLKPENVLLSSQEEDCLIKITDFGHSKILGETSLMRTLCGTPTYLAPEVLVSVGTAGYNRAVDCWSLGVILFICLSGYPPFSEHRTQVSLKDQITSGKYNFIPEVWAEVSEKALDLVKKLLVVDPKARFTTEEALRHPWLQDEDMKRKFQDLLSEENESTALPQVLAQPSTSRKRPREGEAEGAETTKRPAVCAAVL", "experiment": "Inhibition of recombinant human CHK2 (5 to end residues) at 1 uM using KKKVSRSGLYRSPSMPENLNRPR as substrate measured after 40 mins in presence of [gamma33P]ATP by scintillation counting method relative to control", "procedure,_shortened": "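Single-point inhibition at 1 µM was measured in the Eurofins KinaseProfiler panel. Values are the mean of two independent experiments.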"}, "[11]": {"target": "Serine/threonine-protein kinase D2 (Homo sapiens) (UniProt Q9BZL6)", "experiment": "Inhibition of recombinant full-length human PKD2 at 1 uM using KKLNRTLSVA as substrate measured after 40 mins in presence of [gamma33P]ATP by scintillation counting method relative to control"}, "[12]": {"target": "Ribosomal protein S6 kinase alpha-2 (Homo sapiens) (UniProt Q15349)", "experiment": "Inhibition of human Rsk2 (2 to end residues) at 1 uM using KKKNRTLSVA as substrate measured after 40 mins in presence of [gamma33P]ATP by scintillation counting method relative to control", "procedure,_shortened": "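Percent inhibition of kinase activity at a single compound concentration, measured by the outsourced Eurofins KinaseProfiler panel. Values are the mean of two independent experiments.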"}, "NCI-H1299 [13]": {"tested_on": "NCI-H1299", "experiment": "Inhibition of tumorsphere formation in human H1299 cells assessed as reduction in side population ratio by PI/Hoechst 33342 staining based flow cytometry", "assay_type": "functional, cell-based"}, "[14]": {"target": "Serine/threonine-protein kinase 4 (Homo sapiens) (UniProt Q13043)", "sequence (Q13043 whole entry)": "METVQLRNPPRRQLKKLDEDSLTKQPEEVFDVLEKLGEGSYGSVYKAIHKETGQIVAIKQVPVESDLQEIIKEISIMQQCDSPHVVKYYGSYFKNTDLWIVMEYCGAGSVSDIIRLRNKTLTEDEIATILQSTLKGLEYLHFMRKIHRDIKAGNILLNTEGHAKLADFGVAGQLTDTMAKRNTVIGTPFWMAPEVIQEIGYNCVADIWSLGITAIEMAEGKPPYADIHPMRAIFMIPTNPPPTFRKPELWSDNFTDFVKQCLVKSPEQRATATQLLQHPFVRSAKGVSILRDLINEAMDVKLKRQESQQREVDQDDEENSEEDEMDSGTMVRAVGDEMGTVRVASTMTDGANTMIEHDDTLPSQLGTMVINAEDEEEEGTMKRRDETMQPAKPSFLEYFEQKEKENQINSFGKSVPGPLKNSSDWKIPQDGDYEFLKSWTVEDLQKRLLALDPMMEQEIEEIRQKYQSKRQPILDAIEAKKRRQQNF", "experiment": "Inhibition of recombinant full-length human MST1 at 1 uM using KKSRGDYMTMQIG as substrate measured after 40 mins in presence of [gamma33P]ATP by scintillation counting method relative to control"}, "Homo sapiens": {"species_on_record": "Homo sapiens", "experiment": "Inhibition of recombinant human Mer H628Q/R794A mutant (557 to 882 residues) at 1 uM using GGMEDIYFEFMGGKKK as substrate measured after 40 mins in presence of [gamma33P]ATP by scintillation counting method relative to control"}, "CDK4/Cyclin D3": {"target": "CDK4/Cyclin D3 (Homo sapiens, UniProt P11802)", "experiment": "Inhibition of recombinant full-length human CDK4/cyclinD3 using Rb fragment as substrate measured after 40 mins in presence of [gamma33P]ATP by scintillation counting method", "assay_type": "protein-complex assay"}, "[15]": {"target": "Myotonin-protein kinase (Homo sapiens) (UniProt Q09013)", "experiment": "Inhibition of recombinant human DMPK (1 to 549 residues) at 1 uM using KKSRGDYMTMQIG as substrate measured after 40 mins in presence of [gamma33P]ATP by scintillation counting method relative to control"}, "[16]": {"target": "MAP kinase-activated protein kinase 3 (Homo sapiens) (UniProt Q16644)", "sequence (Q16644 whole entry, looked up)": "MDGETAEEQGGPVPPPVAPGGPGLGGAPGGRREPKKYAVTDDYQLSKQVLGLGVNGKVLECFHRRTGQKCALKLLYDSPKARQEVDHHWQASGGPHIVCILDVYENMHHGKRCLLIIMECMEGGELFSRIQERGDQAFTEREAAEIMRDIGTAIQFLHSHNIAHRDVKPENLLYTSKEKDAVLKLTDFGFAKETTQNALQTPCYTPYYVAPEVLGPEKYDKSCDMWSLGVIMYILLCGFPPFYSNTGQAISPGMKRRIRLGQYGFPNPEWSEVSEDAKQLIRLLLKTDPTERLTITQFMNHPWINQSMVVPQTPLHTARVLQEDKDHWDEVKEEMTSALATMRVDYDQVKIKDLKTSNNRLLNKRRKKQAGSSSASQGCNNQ", "experiment": "Inhibition of recombinant human MAPKAPK3 (2 to end residues) at 1 uM using KKLNRTLSVA as substrate measured after 40 mins in presence of [gamma33P]ATP by scintillation counting method relative to control"}, "[17]": {"target": "Serine/threonine-protein kinase 32C (Homo sapiens) (UniProt Q86UX6)", "sequence (Q86UX6 whole entry)": "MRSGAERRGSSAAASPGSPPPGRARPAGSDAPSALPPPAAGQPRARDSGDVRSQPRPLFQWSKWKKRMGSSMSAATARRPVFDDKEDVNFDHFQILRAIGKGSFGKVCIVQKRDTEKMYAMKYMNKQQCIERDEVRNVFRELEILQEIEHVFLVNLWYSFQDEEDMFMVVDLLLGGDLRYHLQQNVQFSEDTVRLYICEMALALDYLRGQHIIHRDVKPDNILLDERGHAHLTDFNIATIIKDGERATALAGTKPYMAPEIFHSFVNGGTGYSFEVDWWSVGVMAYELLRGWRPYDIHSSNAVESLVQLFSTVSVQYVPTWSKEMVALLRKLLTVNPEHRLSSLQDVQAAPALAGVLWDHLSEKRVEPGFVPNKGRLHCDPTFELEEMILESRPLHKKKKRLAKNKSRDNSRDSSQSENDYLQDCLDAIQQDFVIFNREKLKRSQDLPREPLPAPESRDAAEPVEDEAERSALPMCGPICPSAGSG", "experiment": "Inhibition of recombinant full-length human STK32C at 1 uM using casein as substrate measured after 120 mins in presence of [gamma33P]ATP by scintillation counting method relative to control"}, "NCI-H1299 [18]": {"tested_on": "NCI-H1299", "experiment": "Downregulation of NANOG in human H1299 cells at 0.25 to 1 uM by Western blot analysis", "assay_type": "functional, cell-based"}, "NCI-H1299 [19]": {"tested_on": "NCI-H1299", "experiment": "Induction of apoptosis in human H1299 cells assessed as increase in Bim level at 0.25 to 1 uM after 24 hrs by Western blot analysis", "assay_type": "functional, cell-based", "procedure,_shortened": "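A549 or H1299 cells exposed to the indicated concentrations for 24 h. Protein extracts then immunoblotted for apoptosis-pathway proteins (Bcl2, Bim, cleaved caspase 3).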"}, "[20]": {"target": "Mitogen-activated protein kinase kinase kinase kinase 5 (Homo sapiens) (UniProt Q9Y4K4)", "sequence (Q9Y4K4 whole entry, looked up)": "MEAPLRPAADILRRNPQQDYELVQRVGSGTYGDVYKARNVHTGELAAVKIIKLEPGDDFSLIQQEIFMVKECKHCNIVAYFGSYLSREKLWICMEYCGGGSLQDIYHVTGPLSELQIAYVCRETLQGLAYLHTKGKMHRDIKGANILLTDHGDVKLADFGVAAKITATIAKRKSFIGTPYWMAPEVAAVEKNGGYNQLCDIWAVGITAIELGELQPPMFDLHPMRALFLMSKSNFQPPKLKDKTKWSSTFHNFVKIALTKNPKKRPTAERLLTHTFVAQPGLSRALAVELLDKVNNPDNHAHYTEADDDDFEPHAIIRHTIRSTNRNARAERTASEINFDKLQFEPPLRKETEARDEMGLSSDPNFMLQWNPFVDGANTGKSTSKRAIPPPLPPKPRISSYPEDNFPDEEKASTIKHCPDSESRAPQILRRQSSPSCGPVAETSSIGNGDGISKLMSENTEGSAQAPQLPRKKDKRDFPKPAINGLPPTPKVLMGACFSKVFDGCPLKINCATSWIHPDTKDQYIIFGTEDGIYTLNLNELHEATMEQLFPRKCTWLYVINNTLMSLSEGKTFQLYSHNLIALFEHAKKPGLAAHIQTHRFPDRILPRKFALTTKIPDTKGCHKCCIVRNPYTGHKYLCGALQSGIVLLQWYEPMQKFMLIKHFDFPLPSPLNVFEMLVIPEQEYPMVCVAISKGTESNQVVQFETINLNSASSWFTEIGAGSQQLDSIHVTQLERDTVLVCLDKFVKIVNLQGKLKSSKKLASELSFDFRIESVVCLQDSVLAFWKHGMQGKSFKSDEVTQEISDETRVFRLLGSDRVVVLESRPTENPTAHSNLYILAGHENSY", "experiment": "Inhibition of recombinant full-length human MAP4K5 at 1 uM using MBP as substrate measured after 40 mins in presence of [gamma33P]ATP by scintillation counting method relative to control"}}, "note": "Activity calls are given as the source filed them. The calls are words filed in the database; no cut-off is given here.", "data": [{"compound": "CN(C)C(=O)c1cc2cnc(Nc3ccc(NC(=O)CCCCCCCN=C=S)cc3)nc2n1C1CCCC1", "values": [{"measurement": "inhibition", "setting": "[1]", "result": -2, "unit": "%"}, {"measurement": "inhibition", "setting": "[2]", "result": 72, "unit": "%"}, {"measurement": "inhibition", "setting": "[3]", "result": 21, "unit": "%"}, {"measurement": "half-life at 2 µM", "setting": "[4]", "result": 26.7, "unit": "min"}, {"measurement": "Activity", "setting": "NCI-H1299 [5]", "result": "Active"}, {"measurement": "inhibition", "setting": "[6]", "result": 24, "unit": "%"}, {"measurement": "Activity", "setting": "NCI-H1299 [7]", "result": "inactive"}, {"measurement": "inhibition", "setting": "[8]", "result": -4, "unit": "%"}, {"measurement": "Activity", "setting": "NCI-H1299 [9]", "result": "Active"}, {"measurement": "inhibition", "setting": "[10]", "result": 32, "unit": "%"}, {"measurement": "inhibition", "setting": "[11]", "result": -6, "unit": "%"}, {"measurement": "inhibition", "setting": "[12]", "result": 19, "unit": "%"}, {"measurement": "inhibition", "setting": "NCI-H1299 [13]", "result": "Dose-dependent effect"}, {"measurement": "inhibition", "setting": "[14]", "result": 17, "unit": "%"}, {"measurement": "inhibition", "setting": "Homo sapiens", "result": 77, "unit": "%"}, {"measurement": "IC50", "setting": "CDK4/Cyclin D3", "result": 148, "unit": "nM"}, {"measurement": "inhibition", "setting": "[15]", "result": 5, "unit": "%"}, {"measurement": "inhibition", "setting": "[16]", "result": 0, "unit": "%"}, {"measurement": "inhibition", "setting": "[17]", "result": 17, "unit": "%"}, {"measurement": "Activity", "setting": "NCI-H1299 [18]", "result": "Active"}, {"measurement": "Activity", "setting": "NCI-H1299 [19]", "result": "Active"}, {"measurement": "inhibition", "setting": "[20]", "result": 75, "unit": "%"}]}]}
